Published values from different studies.
Compare with care: the assays were run in different laboratories.
Organism: Mycobacterium tuberculosis
Observed: microbial growth

For `CCc1nc2ccc(Cl)cn2c1C(=O)NCc1cccc(S(F)(F)(F)(F)F)c1`, the MIC was 0.28 µM (H37RV; 5 days).
With `COC(=O)c1cc(-c2cccc(NC(=S)Nc3ccccc3Cl)c2)on1` the MIC was 2 µg/mL (ATCC27294 H37RV; 7 days).
The MIC of `N#Cc1cc(C(F)(F)F)cc2c(=O)nc(N3CCN(CC4CC4)CC3)sc12` is reported as over 2 µM (resazurin; H37RV).
With `CC[C@@H](CO)NCCN[C@@H](CC)CO` the MIC was 5 µg/mL (H37RV).
The MIC of `C=C[C@@H](O)C#CC#C[C@@H](O)/C=C\CCCCCCC` is reported as 26.7 µg/mL (resazurin; ATCC27294 H37RV; 7 days).
`CO[C@H]1/C=C/O[C@@]2(C)Oc3c(C)c(O)c4c(O)c(c(/C=N/N5CCN(C)CC5)c(O)c4c3C2=O)NC(=O)/C(C)=C\C=C\[C@H](C)[C@H](O)[C@@H](C)[C@@H](O)[C@@H](C)[C@H](OC(C)=O)[C@@H]1C` has an MIC of 0.85 µg/mL (H37RV).
`[H]/N=C(/N)N[C@H]1[C@H](O)[C@@H](O)[C@H](O[C@@H]2O[C@@H](C)[C@](O)(C=O)[C@H]2O[C@@H]2O[C@@H](CO)[C@H](O)[C@@H](O)[C@@H]2NC)[C@@H](N/C(N)=N\[H])[C@@H]1O` has an MIC of 6.25 µg/mL (resazurin; H37RV).
The MIC of `CC(C)[C@H]1CO[C@]23CCN(Cc4ccccc4)C[C@H]2CCC(=O)N13` is reported as 7.3 µM (H37RV; 7 days).
The MIC of `[O-][n+]1ccccc1SSc1cccc[n+]1[O-]` is reported as 0.23 µM (resazurin).
The MIC of `Cc1ccc(C)n1-c1ccc(-c2nnc(-c3ccc(N(C)C)cc3)[nH]2)cc1` is reported as 16 µg/mL (broth dilution; H37RV; 21 days).
`CO[C@@H]1[C@@H](OC(N)=O)[C@@H](O)[C@H](Oc2ccc3c(O)c(NC(=O)c4ccc(O)c(CC=C(C)C)c4)c(=O)oc3c2C)OC1(C)C` gave an MIC of 8 µg/mL (resazurin; H37RA; 14 days).
With `CCCC1CCC2(CC1)SCC(=O)N2NC(=O)c1[nH]c2ccc(Cl)cc2c1-c1ccccc1` (centres unmarked) the MIC was 31 µM (ATCC27294 H37RV).
`O=C1C(=NNc2nc(-c3ccccc3)cs2)C(N=Cc2ccc([N+](=O)[O-])cc2)=NN1c1ccccc1` gave an MIC of 50.5 µM (resazurin; H37RV; 5 days).
`O=C(CCNS(=O)(=O)c1ccccc1[N+](=O)[O-])N1CCN(C(c2ccc(F)cc2)c2ccc(F)cc2)CC1` gave an MIC of over 25 µg/mL (ATCC27294 H37RV).
For `COC(=O)c1cc(-c2cccc(NC(=O)Nc3ccc(F)cc3F)c2)on1`, the MIC was 1 µg/mL (ATCC27294 H37RV; 7 days).
`O=C(NN1C(=O)CSC12CCCCC2)c1[nH]c2ccc(Cl)cc2c1-c1ccccc1` has an MIC of 16 µM (ATCC27294 H37RV).
With `CO[C@H]1/C=C/O[C@@]2(C)Oc3c(C)c(O)c4c(O)c(c(/C=N/N5CCN(C)CC5)c(O)c4c3C2=O)NC(=O)/C(C)=C\C=C\[C@H](C)[C@H](O)[C@@H](C)[C@@H](O)[C@@H](C)[C@H](OC(C)=O)[C@@H]1C` the MIC was 0.03 µg/mL (ATCC27294 H37RV; 7 days).
With `CO[C@H]1/C=C/O[C@@]2(C)Oc3c(C)c(O)c4c(O)c(c(/C=N/N5CCN(C)CC5)c(O)c4c3C2=O)NC(=O)/C(C)=C\C=C\[C@H](C)[C@H](O)[C@@H](C)[C@@H](O)[C@@H](C)[C@H](OC(C)=O)[C@@H]1C` the MIC was 0.016 µM (W4).
`COC(=O)c1cc(-c2cccc(NC(=O)Nc3cccc(Cl)c3)c2)on1` gave an MIC of 0.5 µg/mL (ATCC27294 H37RV; 7 days).
With `COC1C(O)C(n2ccc(=O)[nH]c2=O)OC1C(OC1OC(C(=O)NC2CCCCNC2=O)=CC(O)C1O)C(N)=O` (centres unmarked) the MIC was 12.5 µg/mL (resazurin; H37RV).
